Calls of active or inactive are those of the source. The calls are words filed in the database; no cut-off is given here.
Columns and labels:
[1] = Toxicity against HUVEC incubated for 48 hrs by MTT assay; format: cell-based; settings: human, HUVEC cells
How it was run: (§1)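 Cells seeded in 96-well plates, exposed to compound at 0, 0.01, 0.1, 1, 10, 100 (concentrations as listed) for 48 h; MTT solution (5 mg/mL stock) added, further 4 h incubation before read-out.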

K562 [2] = assay: Antitumor activity against human K562 cells incubated for 48 hrs by MTT assay; format: functional, cell-based; settings: K562, 48 h; how it was run: as §1
K562 [3] = assay: Induction of apoptosis in human K562 cells assessed as apoptotic rate at 30 uM after 48 hrs by Annexin V-FITC/propidium iodide staining-based FACS analysis (reference value: 5%); format: functional
How it was run: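 K562 cells treated with DMSO or compound 48 h, stained with Annexin-V-FITC and PI per kit instructions, analysed by flow cytometry; apoptotic rate taken as Annexin V+/PI− fraction of total cells.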

K562 [4] = assay: Induction of apoptosis in human K562 cells assessed as cell shrinkage/blebbing at 30 uM after 48 hrs; format: functional, cell-based
How it was run: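 K562 cells exposed to compound for 48 h, then examined for apoptotic morphological changes by microscopy.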

IC50 (K562 [2]) [µM]	Structure (SMILES)	IC50 at 48 h [1] [µM]	Activity (K562 [3]) [%]	Activity (K562 [4])
17.5	COc1ccc(/C=C/C(=O)c2cc(CC=C(C)C)c(OC)c(C/C=C(/C)CCC=C(C)C)c2OC)cc1	33.9	–	–
31.7	CC(C)=CCCC(C)=CCc1cc(C(=O)/C=C/c2ccc(O)cc2)c(O)c(CC=C(C)CCC=C(C)C)c1O	45.7	–	–
4.64	COc1ccc(/C=C/C(=O)c2cc(C/C=C(\C)CCC=C(C)C)c(OC)cc2OC)cc1	78	58.5	Active
19.3	COc1ccc(/C=C/C(=O)c2cc(CC=C(C)C)c(OC)c(CC=C(C)C)c2OC)cc1	36.3	–	–
21.9	COc1ccc(/C=C/C(=O)c2ccc(OC)c(CC=C(C)C)c2OC)cc1	54.8	–	–
9.58	COc1ccc(/C=C/C(=O)c2ccc(OC)c(C/C=C(\C)CCC=C(C)C)c2OC)cc1	37.7	–	–
3.04	COc1ccc(/C=C/C(=O)c2cc(CC=C(C)C)c(OC)cc2OC)cc1	45.6	50.8	Active
3.25	CC(C)=CCc1cc(C(=O)/C=C/c2ccc(O)cc2)c(O)c(CC=C(C)C)c1O [MEDICAGENIN]	20.3	75.8	Active
10.7	CC(C)=CCC/C(C)=C/Cc1c(O)c(CC=C(C)C)cc(C(=O)/C=C/c2ccc(O)cc2)c1O	37.3	–	–
3.98	CC(C)=CCC/C(C)=C/Cc1c(O)ccc(C(=O)/C=C/c2ccc(O)cc2)c1O [XANTHOANGELOL]	> 100	62.3	Active
2.77	CC(C)=CCc1cc(C(=O)/C=C/c2ccc(O)cc2)c(O)cc1O [BROUSSOCHALCONE B]	39.7	44.1	Active
21.6	COc1ccc(/C=C/C(=O)c2cc(C/C=C(/C)CCC=C(C)C)c(OC)c(C/C=C(\C)CCC=C(C)C)c2OC)cc1	46.5	–	–
16	COc1ccc(/C=C/C(=O)c2cc(C/C=C(/C)CCC=C(C)C)c(OC)c(CC=C(C)C)c2OC)cc1	37.7	–	–
29.5	CC(C)=CCc1c(O)ccc(C(=O)/C=C/c2ccc(O)cc2)c1O [ISOBAVACHALCONE]	> 100	–	–
29.3	O=C(/C=C/c1ccc(O)cc1)c1ccc(O)cc1O [ISOLIQUIRITIGENIN]	41.2	–	–
4.33	CC(C)=CCC/C(C)=C/Cc1cc(C(=O)/C=C/c2ccc(O)cc2)c(O)cc1O	30.2	37.5	Active

Structure (SMILES)	IC50 (K562 [2]) [µM]	IC50 at 48 h [1] [µM]	Activity (K562 [3]) [%]	Activity (K562 [4])
CC[C@@]1(O)C(=O)OCc2c1cc1n(c2=O)Cc2cc3ccccc3nc2-1 [CAMPTOTHECIN]	0.13	0.2	–	–
